Laboratory results: ChEMBL document CHEMBL1132924, “Molecular determinants of MAO selectivity in a series of indolylmethylamine derivatives: biological activities, 3D-QSAR/CoMFA analysis, and computational simulation of ligand recognition” (J Med Chem, 2000)

Assays:
[1] = molecular target: T1, Amine oxidase [flavin-containing] A (Rattus norvegicus, UniProt P21396); experiment: (§1) Inhibitory activity against Monoamine oxidase A
T1 sequence (P21396 whole entry): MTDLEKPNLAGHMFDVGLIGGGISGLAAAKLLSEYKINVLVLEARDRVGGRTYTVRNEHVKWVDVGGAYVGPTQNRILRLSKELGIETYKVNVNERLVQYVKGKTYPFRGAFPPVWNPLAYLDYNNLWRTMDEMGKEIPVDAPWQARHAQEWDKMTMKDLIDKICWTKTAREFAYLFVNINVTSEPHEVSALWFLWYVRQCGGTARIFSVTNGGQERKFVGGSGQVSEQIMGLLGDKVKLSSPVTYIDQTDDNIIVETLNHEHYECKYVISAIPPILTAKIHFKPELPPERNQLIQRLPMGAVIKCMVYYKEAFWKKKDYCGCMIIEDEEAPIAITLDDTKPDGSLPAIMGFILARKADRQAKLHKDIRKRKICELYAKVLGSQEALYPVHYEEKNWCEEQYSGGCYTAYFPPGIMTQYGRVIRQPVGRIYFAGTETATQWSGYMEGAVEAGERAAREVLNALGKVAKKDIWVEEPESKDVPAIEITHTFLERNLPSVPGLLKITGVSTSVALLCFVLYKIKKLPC
Procedure, shortened: (§2)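 Rat liver mitochondrial fraction (male Sprague-Dawley, 200-250 g), homogenised in 50 mM potassium phosphate pH 7.2. Kynuramine 40 µM as substrate with MAO-B activity blocked beforehand by L-deprenyl, product read at 324 nm. Ki for reversible complex formation obtained by direct analysis of spectrophotometric reaction progress curves over varying inhibitor concentrations.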

[2] = molecular target: T2, Amine oxidase [flavin-containing] B (Rattus norvegicus, UniProt P19643); experiment: (§3) Inhibitory activity against Monoamine oxidase B
T2 sequence (P19643 whole entry): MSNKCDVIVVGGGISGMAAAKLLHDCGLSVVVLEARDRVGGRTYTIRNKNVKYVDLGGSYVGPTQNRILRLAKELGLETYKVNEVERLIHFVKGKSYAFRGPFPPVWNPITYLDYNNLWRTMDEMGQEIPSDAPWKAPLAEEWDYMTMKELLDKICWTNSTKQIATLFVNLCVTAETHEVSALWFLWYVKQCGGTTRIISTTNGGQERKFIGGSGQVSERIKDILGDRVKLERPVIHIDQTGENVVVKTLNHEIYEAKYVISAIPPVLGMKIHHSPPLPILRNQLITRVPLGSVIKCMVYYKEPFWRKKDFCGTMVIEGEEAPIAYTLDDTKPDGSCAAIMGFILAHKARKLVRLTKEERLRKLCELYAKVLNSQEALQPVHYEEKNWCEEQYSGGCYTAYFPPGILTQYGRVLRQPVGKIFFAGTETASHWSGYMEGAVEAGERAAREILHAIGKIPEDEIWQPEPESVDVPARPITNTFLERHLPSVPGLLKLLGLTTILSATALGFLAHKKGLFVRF
Procedure, shortened: (§4)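 Enzyme is a mitochondrial fraction from livers of male Sprague-Dawley rats (200-250 g), homogenised in 50 mM potassium phosphate pH 7.2. Activity followed at 37 °C with 333 µM benzylamine, product appearance read at 250 nm. Ki for reversible complex formation came from direct fitting of progress curves recorded at varying inhibitor concentrations.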

[3] = molecular target: T1, Amine oxidase [flavin-containing] A; experiment: as §1; procedure, shortened: as §2; remark: listed apart in the source
[4] = molecular target: T2, Amine oxidase [flavin-containing] B; experiment: as §3; procedure, shortened: as §4; remark: listed apart in the source

SMILES | Ki [1] | Ki [2] | Ki [3] | Ki [4]
CC#CCN(C)Cc1cc2cc(O)ccc2n1C | 0.00575 µM | 8.8 µM | 0.0057 µM | –
C#CCNCc1cc2cc(O)ccc2n1C | 3.98 µM | 8.9 µM | 4 µM | –
CC#CCNCc1cc2cc(OCc3ccccc3)ccc2[nH]1 | 15.1 µM | 0.015 µM | – | –
CC#CCN(C)Cc1cc2cc(OC)ccc2n1C | 0.00141 µM | 0.37 µM | 0.0014 µM | –
C#CCNCc1cc2cc(OCc3ccccc3)ccc2[nH]1 | – | 0.00075 µM | 0.79 µM | –
c1ccc(CNCc2cc3ccccc3[nH]2)cc1 | 87.1 µM | 159 µM | 87 µM | –
C#CCN(C)Cc1cc2cc(O)ccc2n1C | 0.00398 µM | 0.82 µM | 0.004 µM | –
CC(C)NCc1cn(Cc2ccccc2)c2ccccc12 | 132 µM | 438 µM | 133 µM | –
C#CCN(C)Cc1cc2cc(OC)ccc2n1C | 0.00151 µM | 0.03 µM | 0.0015 µM | 0.0575 µM
C#CCNCc1cc2cc(OC)ccc2n1C | 0.000813 µM | 0.004 µM | 0.0008 µM | –
c1ccc(CNCc2cn(Cc3ccccc3)c3ccccc23)cc1 | 245 µM | 362 µM | 244 µM | –

Other lines, results leading:

Ki [1] | Ki [2] | Ki [3] | Ki [4] | SMILES
0.000302 µM | 0.003 µM | 0.0003 µM | – | C#CCN(C)Cc1cc2ccccc2n1C
0.00427 µM | 0.03 µM | 0.0043 µM | – | CC#CCN(C)Cc1cc2ccccc2n1C
158 µM | 476 µM | 160 µM | – | C#CCN(C)Cc1cn(Cc2ccccc2)c2ccccc12
166 µM | 338 µM | 167 µM | – | CNCc1cn(Cc2ccccc2)c2ccccc12
263 µM | 429 µM | 262 µM | – | CCNCc1cn(Cc2ccccc2)c2ccccc12
– | 260 µM | > 1000 µM | – | C#CCN(Cc1ccccc1)Cc1cn(Cc2ccccc2)c2ccccc12
0.24 µM | 3.83 µM | 0.24 µM | – | C#CCNCc1cc2ccccc2n1C
10 µM | 60 µM | 10 µM | – | C#CCN(Cc1ccccc1)Cc1cc2ccccc2n1C
33.9 µM | 48 µM | 34 µM | – | Cn1c(CNCc2ccccc2)cc2ccccc21
– | 50 µM | > 1000 µM | – | CC#CCN(Cc1ccccc1)Cc1cc2ccccc2n1C
